Data taken from ChEMBL document CHEMBL2311473, “Characterization of antimicrobial, cytotoxic, and antiendotoxin properties of short peptides with different hydrophobic amino acids at "a" and "d" positions of a heptad repeat sequence” (J Med Chem, 2013).
Converted amounts (≈) assume the structure as drawn. The source made the active and inactive calls. The rule behind the calls is not given here.

Tests used:
[1] = test system: NIH3T3; assay: Cytotoxicity against mouse 3T3 cells assessed as cell viability up to 25 uM by MTT assay; type: cell-based
How it was run: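 Murine 3T3 fibroblasts, grown in DMEM/IMDM with 10% FCS at 37 °C, 5% CO2, seeded at 10000 cells/well. Viability after peptide exposure measured by MTT (mitochondrial dehydrogenase) across a dose range.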

[2] = test system: Staphylococcus epidermidis; assay: Antibacterial activity against Staphylococcus epidermidis NRRL B-4268 after 18 hrs by broth dilution method; type: functional; settings: NRRL B-4268, 18 h
How it was run: (§1)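 Bacteria grown aerobically at 37 °C in Mueller-Hinton broth to mid-log phase (OD600), diluted to ~10^6 cfu/mL, then mixed 1:1 with 2-fold serial peptide dilutions in water. Incubation ~18 h at 37 °C before MIC read-out (μM).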

[3] = test system: Klebsiella pneumoniae; assay: Antibacterial activity against Klebsiella pneumoniae ATCC 27736 after 18 hrs by broth dilution method; type: functional; settings: ATCC 27736, 18 h; how it was run: as §1
[4] = test system: RAW264.7; assay: Antiinflammatory activity in mouse RAW264.7 cells assessed as inhibition of LPS-induced TNFalpha secretion at 1.5 to 4.5 uM after 12 hrs by ELISA; type: functional, cell-based
How it was run: (§2)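 RAW 264.7 cells treated with LPS alone or LPS plus peptide. TNF-α and IL-6 measured by ELISA in culture supernatant and expressed as percentage inhibition of LPS-induced secretion. Mean of three independent experiments, SD shown.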

[5] = test system: Trichophyton mentagrophytes; assay: Antifungal activity against Trichophyton mentagrophytes after 96 hrs by NCCLS microbroth dilution method; type: functional
How it was run: (§3)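 Microbroth dilution in MOPS-buffered RPMI 1640 following NCCLS guidelines. Inoculum 1−5 × 10^3 cells/mL, peptide range 50−0.36 (mass/mL). Plates held in a moist chamber at 35 °C and A492 read after 48 h (Candida spp.), 72 h (A. fumigatus, S. schenckii, C. neoformans) or 96 h (T. mentagrophytes). MIC taken as 90% growth inhibition versus growth control.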

[6] = Binding affinity to PC/Chol lipid vesicles assessed as decrease in acrylamide-induced tryptophan fluorescence quenching at 1 uM; type: physicochemical
How it was run: (§4)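 Acrylamide quencher added in aliquots from 3.0 M stock to peptide with PC/Chol (8:1) or PE/PG (7:3) SUVs, peptide/lipid 1:100. Trp excited at 295 nm. Values corrected for dilution and vesicle-blank scatter, then fitted to Stern–Volmer F0/F = 1 + KSV[Q].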

[7] = Binding affinity to PE/PG lipid vesicles assessed as increase in helical structure at 36 uM by circular dichroism analysis; type: physicochemical
How it was run: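 Peptides (~36 μM) with ~500 μM PC/Chol (8:1 w/w) or PE/PG (7:3 w/w) vesicles. CD spectra 250–190 nm at ~30 °C in 0.2 cm cuvette; 4–6 scans averaged at 20 nm/min, 0.5 nm interval.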

[8] = test system: Lipopolysaccharide (LPS); assay: Binding affinity to LPS assessed as inhibition of LPS-induced LAL enzyme activation at 9 uM after 30 mins by spectrophotometric analysis
How it was run: (§5)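 Chromogenic limulus amoebocyte lysate endotoxin kit. Peptide binding to LPS estimated from inhibition of LPS-induced LAL enzyme activation, i.e. reduced substrate colour, and reported as percentage LPS binding.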

[9] = test system: Staphylococcus aureus; assay: Antibacterial activity against methicillin-resistant Staphylococcus aureus after 18 hrs by broth dilution method; type: functional; how it was run: as §1
[10] = test system: Aspergillus fumigatus; assay: Antifungal activity against Aspergillus fumigatus after 72 hrs by NCCLS microbroth dilution method; type: functional; how it was run: as §3
[11] = Drug uptake in human RBC assessed as membrane localization at 9 uM after 10 to 30 mins by confocal microscopic analysis; type: ADME; settings: erythrocyte
How it was run: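 Fresh hRBCs (3% in PBS) incubated with NBD-labeled peptide (~9.0 μM) for 10–30 min at 37 °C. Washed, fixed in 2% paraformaldehyde 10 min, and imaged by confocal microscopy at constant photomultiplier setting.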

[12] = test system: Staphylococcus aureus; assay: Antibacterial activity against Staphylococcus aureus ATCC 9144 after 18 hrs by broth dilution method; type: functional; settings: ATCC 9144, 18 h; how it was run: as §1
[13] = test system: Escherichia coli; assay: Bactericidal activity against Escherichia coli ATCC 10536 assessed as induction of membrane damage at 5 uM after 30 mins by propidium iodide staining-based flow cytometric analysis; type: functional, organism-based
How it was run: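 Mid-log E. coli incubated with peptide (~5.0 μM) 30 min at 37 °C with shaking. Cells washed twice in PBS, stained with propidium iodide 30 min at 4 °C, washed and resuspended. 10000 events per sample by flow cytometry, compared with peptide-free control.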

[14] = test system: Escherichia coli; assay: Antibacterial activity against Escherichia coli ATCC 10536 after 18 hrs by broth dilution method; type: functional; settings: ATCC 10536, 18 h; how it was run: as §1
[15] = Binding affinity to PC/Chol lipid vesicles assessed as induction of large blue shift at 1 uM by fluorescence assay; type: physicochemical
[16] = test system: Escherichia coli; assay: Drug uptake in Escherichia coli ATCC 10536 assessed as membrane localization at 3 uM after 30 mins by confocal microscopic analysis; type: ADME, organism-based; settings: in vivo, 0.5 h
How it was run: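 E. coli (~10^6 CFU/mL) in LB incubated with fluorescent-labeled peptide (~3.0 μM) for half an hour. Cells centrifuged, washed and imaged by confocal microscopy (DIC and fluorescence).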

[17] = test system: Sporothrix schenckii; assay: Antifungal activity against Sporothrix schenckii after 72 hrs by NCCLS microbroth dilution method; type: functional; how it was run: as §3
[18] = test system: RAW264.7; assay: Antiinflammatory activity in mouse RAW264.7 cells assessed as inhibition of LPS-induced NO production at 6 uM by Griess method; type: functional; set-up: scale not given: the % may be the effect or the level left
How it was run: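 RAW 264.7 cells plated at 5 × 10^5/well and exposed to LPS (E. coli 0111:B4, 1 μg/mL) together with peptide at varying doses. Cells with and without LPS served as maximum and basal NO controls. Nitrite in the supernatant measured by Griess reagent at 548 nm against a sodium nitrite standard curve, and percent inhibition of NO calculated.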

[19] = test system: Lipopolysaccharide (LPS); assay: Binding affinity to LPS assessed as inhibition of LPS-induced LAL enzyme activation at 18 uM after 30 mins by spectrophotometric analysis; how it was run: as §5
[20] = Cytotoxicity against human RBC assessed as hemolysis at 60 uM; type: cell-based, Erythrocyte; settings: red blood cells (RBC), read-out: Activity
How it was run: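 hRBCs in PBS exposed to peptide. Hemoglobin release read as supernatant absorbance at 540 nm. Hemolysis % = (Asample − Ablank)/(Atriton − Ablank) × 100, with PBS blank and 0.2% Triton X-100 (final) as 100% reference.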

[21] = test system: Candida albicans; assay: Antifungal activity against Candida albicans after 48 hrs by NCCLS microbroth dilution method; type: functional; how it was run: as §3
[22] = test system: Cryptococcus neoformans; assay: Antifungal activity against Cryptococcus neoformans after 72 hrs by NCCLS microbroth dilution method; type: functional; how it was run: as §3
[23] = test system: Bacillus subtilis; assay: Antibacterial activity against Bacillus subtilis ATCC 6633 after 18 hrs by broth dilution method; type: functional; settings: ATCC 6633, 18 h; how it was run: as §1
[24] = Binding affinity to PE/PG lipid vesicles assessed as induction of large blue shift at 1 uM by fluorescence assay; type: physicochemical
[25] = test system: Lipopolysaccharide (LPS); assay: Binding affinity to LPS assessed as inhibition of LPS-induced LAL enzyme activation at 4.5 uM after 30 mins by spectrophotometric analysis; how it was run: as §5
[26] = test system: Lipopolysaccharide (LPS); assay: Binding affinity to LPS assessed as increase in helical structure at 36 uM by circular dichroism analysis
How it was run: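 CD spectra of peptides (36 μM) recorded alone and with LPS at 3.8 and 6.25 μM.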

[27] = test system: RAW264.7; assay: Antiinflammatory activity in mouse RAW264.7 cells assessed as inhibition of LPS-induced IL6 secretion at 1.5 to 4.5 uM after 12 hrs by ELISA; type: functional, cell-based; how it was run: as §2
[28] = test system: Pseudomonas aeruginosa; assay: Antibacterial activity against Pseudomonas aeruginosa ATCC BAA-427 after 18 hrs by broth dilution method; type: functional; settings: ATCC BAA-427, 18 h; how it was run: as §1
[29] = test system: RAW264.7; assay: Antiinflammatory activity in mouse RAW264.7 cells assessed as downregulation of LPS-induced iNOS2 expression at 4.5 uM after 24 hrs by Western blotting analysis; type: functional, cell-based
How it was run: (§6)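 RAW 264.7 cells (~2 × 10^5) stimulated with LPS 1 μg/mL plus peptide 4.5 μM for 24 h. Cells washed in ice-cold PBS and lysed in Laemmli buffer. SDS-PAGE (8% gel iNOS-2, 12% TNF-α), nitrocellulose transfer, alkaline phosphatase secondary with NBT/BCIP. Band densities normalized to β-actin. LPS-only and untreated cells served as controls.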

[30] = Induction of dissipation of diffusion potential in PE/PG lipid vesicles by fluorescence assay; type: physicochemical
How it was run: (§7)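 SUVs of PC/Chol (8:1 w/w) or PE/PG (7:3 w/w) treated with peptide. Dissipation of diffusion potential taken as percentage fluorescence recovery ~5 min after peptide addition, with valinomycin used for reference levels. Plotted against peptide/lipid molar ratio.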

[31] = Cytotoxicity against human RBC assessed as induction of membrane damage at 25 uM after 5 mins by annexin V-FITC staining-based FACS flow cytometric analysis; type: cell-based; settings: erythrocyte
How it was run: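 hRBCs (~3.0 × 10^7 cells/mL) treated with peptide (~25.0 μM) for 5 min at room temperature. Stained with FITC-annexin V and analysed by flow cytometry, 10000 events, compared with untreated control.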

[32] = Binding affinity to PE/PG lipid vesicles assessed as decrease in decrease in acrylamide-induced tryptophan fluorescence quenching at 1 uM; type: physicochemical; how it was run: as §4
[33] = Induction of dissipation of diffusion potential in PC/Chol lipid vesicles by fluorescence assay; type: physicochemical; how it was run: as §7
[34] = test system: Candida parapsilosis; assay: Antifungal activity against Candida parapsilosis ATCC 22019 after 48 hrs by NCCLS microbroth dilution method; type: functional; settings: Lodderomyces parapsilosis, ATCC 22019, 48 h; how it was run: as §3
[35] = Cytotoxicity against human RBC assessed as induction of membrane depolarization at up to 16 uM by DiSC3(5) staining-based fluorescence assay; type: cell-based; settings: erythrocyte
How it was run: (§8)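 Membrane potential dye diS-C3-5 preincubated 1 h with hRBC or S. aureus suspensions; I0 is steady-state fluorescence after this incubation. Peptide then added at varying concentrations. Depolarization expressed as percentage fluorescence recovery (Ft) versus peptide concentration.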

[36] = test system: Lipopolysaccharide (LPS); assay: Binding affinity to FITC-tagged LPS assessed as induction of disintegration up to 40 uM by […]; settings: in the assay text read “fluorescence dequenching” for “circular dichroism”
How it was run: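 FITC-LPS (0.5 μg/mL) titrated with increasing peptide concentrations. Disaggregation read as dequenching, i.e. rise in FITC fluorescence, monitored after each addition until emission reached equilibrium.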

[37] = test system: Staphylococcus aureus; assay: Bactericidal activity against Staphylococcus aureus ATCC 9144 assessed as induction of membrane depolarization at up to 7 uM by DiSC3(5) staining-based fluorescence assay; type: functional, organism-based; how it was run: as §8
[38] = test system: RAW264.7; assay: Antiinflammatory activity in mouse RAW264.7 cells assessed as downregulation of LPS-induced TNFalpha expression at 4.5 uM after 24 hrs by Western blotting analysis; type: functional, cell-based; how it was run: as §6

With `CC(C)[C@H](N)C(=O)O` [VALINE] the Activity [1] was “Toxic”, the MIC [2] was 6 µM (≈ 0.703 µg/mL) and the MIC [3] was 3.2 µM (≈ 0.375 µg/mL). For the same compound, the inhibition [4] was “Active”, the MIC [5] was 6 µM (≈ 0.703 µg/mL) and the Activity [6] was “Not Active”. For the same compound, the Activity [7] was “Active”, the inhibition [8] was 22% and the MIC [9] was 12.5 µM (≈ 1.46 µg/mL). For the same compound, the MIC [10] was 8.4 µM (≈ 0.984 µg/mL), the Drug uptake [11] was “Active” and the MIC [12] was 5.1 µM (≈ 0.597 µg/mL). The Activity [13] was “Active”, the MIC [14] was 3 µM (≈ 0.351 µg/mL) and the Activity [15] was “Not Active”. For the same compound, the Drug uptake [16] was “Active”, the MIC [17] was 6 µM (≈ 0.703 µg/mL) and the Activity [18] was 50%. It also gave an inhibition [19] of 29%, a hemolysis at 60 µM [20] of 10% and an MIC [21] of 9.6 µM (≈ 1.12 µg/mL). The MIC [22] was 8.4 µM (≈ 0.984 µg/mL), the MIC [23] was 6.8 µM (≈ 0.797 µg/mL) and the Activity [24] was “Active”. For the same compound, the inhibition [25] was 8%, the Activity [26] was “Active” and the inhibition [27] was “Active”. For the same compound, the MIC [28] was 3.2 µM (≈ 0.375 µg/mL), the Activity [29] was “Active” and the Activity [30] was “Active”. For the same compound, the Activity [31] was “Non-toxic”, the Activity [32] was “Active” and the Activity [33] was “Active”. For the same compound, the MIC [34] was 1.5 µM (≈ 0.176 µg/mL), the Activity [35] was “Non-toxic” and the Activity [36] was “Active”. For the same compound, the Activity [37] was “Active” and the Activity [38] was “Active”.
